# ChEMBL document CHEMBL5724801, “EUbOPEN Chemogenomics Library - Multiplex” (2024)
# Where “and” joins values, the source holds several entries; their conditions need not be identical. Identical values can stand only once.
# System: HEK-293T
# Test: Multiplex assay against HEK293T
# Format: toxicity, cell-based
# Settings: human
# Procedure, shortened: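 Compound was added to live cells that had been stained at seeding with Hoechst33342, BioTracker Green Microtubule Cytoskeleton Dye, MitoTracker Red and Annexin V Alexa Fluor 680, and imaging followed on a CQ1 microscope at 37°C and 5% CO2. CellPathfinder machine-learning gating divided cells into Hoechst high-intensity objects or normal cells, normal cells into healthy, pyknosed or fragmented nuclei, and pyknosed cells into mitotic or apoptotic. Tubulin, mitochondrial-mass and membrane-permeability phenotypes are per cents of healthy-nucleus cells.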
# [1] = 12 h, 1 µM, compound concentration 1 uM
# [2] = 12 h, 10 µM, compound concentration 10 uM
# [3] = 24 h, 1 µM, compound concentration 1 uM
# [4] = 24 h, 10 µM, compound concentration 10 uM
# [5] = 48 h, 1 µM, compound concentration 1 uM
# [6] = 48 h, 10 µM, compound concentration 10 uM
smiles,measurement,setting,value
N#Cc1c(Oc2cccc(OS(=O)(=O)CCCC(F)(F)F)c2)cccc1C(F)(F)F,Population Apoptotic (%),[1],35% and 63%
same,Population Fragmented Nuclei (%),[1],4% and 6%
same,Population Healthy Nuclei (%),[1],86% and 75%
same,Population Hoechst High Intensity Objects (%),[1],5% and 11%
same,Population Membrane Permeable-Phenotype (%),[1],0%
same,Population Mitochondria Different-Phenotype (%),[1],46% and 60%
same,Population Mitotic Cells (%),[1],65% and 36%
same,Population Normal (%),[1],94% and 88%
same,Population Pyknosed Nuclei (%),[1],8% and 17%
same,Population Tubulin-Different-Phenotype (%),[1],38% and 28%
same,Total Cell Count,[1],490 and 349
same,Population Apoptotic (%),[2],42% and 44%
same,Population Fragmented Nuclei (%),[2],8% and 6%
same,Population Healthy Nuclei (%),[2],65% and 64%
same,Population Membrane Permeable-Phenotype (%),[2],0%
same,Population Mitochondria Different-Phenotype (%),[2],74% and 81%
same,Population Mitotic Cells (%),[2],57% and 55%
same,Population Normal (%),[2],89% and 59%
same,Population Pyknosed Nuclei (%),[2],25% and 28%
same,Population Tubulin-Different-Phenotype (%),[2],65% and 58%
same,Total Cell Count,[2],290 and 318
same,Population Apoptotic (%),[3],28% and 60%
same,Population Fragmented Nuclei (%),[3],10% and 8%
same,Population Healthy Nuclei (%),[3],77% and 81%
same,Population Hoechst High Intensity Objects (%),[3],3% and 9%
same,Population Membrane Permeable-Phenotype (%),[3],0%
same,Population Mitochondria Different-Phenotype (%),[3],34% and 48%
same,Population Mitotic Cells (%),[3],71% and 40%
same,Population Normal (%),[3],96% and 90%
same,Population Pyknosed Nuclei (%),[3],12% and 9%
same,Population Tubulin-Different-Phenotype (%),[3],26% and 20%
same,Total Cell Count,[3],654 and 412
same,Population Apoptotic (%),[4],43% and 45%
same,Population Fragmented Nuclei (%),[4],9% and 10%
same,Population Healthy Nuclei (%),[4],77% and 61%
same,Population Membrane Permeable-Phenotype (%),[4],0%
same,Population Mitochondria Different-Phenotype (%),[4],66% and 68%
same,Population Mitotic Cells (%),[4],56% and 54%
same,Population Normal (%),[4],86% and 52%
same,Population Pyknosed Nuclei (%),[4],13% and 27%
same,Population Tubulin-Different-Phenotype (%),[4],56% and 41%
same,Total Cell Count,[4],338 and 312
same,Population Apoptotic (%),[5],20% and 56%
same,Population Fragmented Nuclei (%),[5],13% and 12%
same,Population Healthy Nuclei (%),[5],81% and 82%
same,Population Hoechst High Intensity Objects (%),[5],1% and 5%
same,Population Membrane Permeable-Phenotype (%),[5],1% and 0%
same,Population Mitochondria Different-Phenotype (%),[5],21% and 23%
same,Population Mitotic Cells (%),[5],79% and 43%
same,Population Normal (%),[5],98% and 94%
same,Population Pyknosed Nuclei (%),[5],5%
same,Population Tubulin-Different-Phenotype (%),[5],15% and 13%
same,Total Cell Count,[5],986 and 568
same,Population Apoptotic (%),[6],44% and 58%
same,Population Fragmented Nuclei (%),[6],11%
same,Population Healthy Nuclei (%),[6],78% and 69%
same,Population Membrane Permeable-Phenotype (%),[6],0%
same,Population Mitochondria Different-Phenotype (%),[6],44% and 47%
same,Population Mitotic Cells (%),[6],55% and 41%
same,Population Normal (%),[6],94% and 75%
same,Population Pyknosed Nuclei (%),[6],10% and 18%
same,Population Tubulin-Different-Phenotype (%),[6],29% and 23%
same,Total Cell Count,[6],464 and 363
Cn1cc(C(=O)OCC2CCN(CCNS(C)(=O)=O)CC2)c2ccccc21,Population Apoptotic (%),[1],39% and 56%
same,Population Fragmented Nuclei (%),[1],5% and 9%
same,Population Healthy Nuclei (%),[1],83% and 76%
same,Population Hoechst High Intensity Objects (%),[1],7% and 8%
same,Population Membrane Permeable-Phenotype (%),[1],0%
same,Population Mitochondria Different-Phenotype (%),[1],35% and 62%
same,Population Mitotic Cells (%),[1],60% and 43%
same,Population Normal (%),[1],92% and 91%
same,Population Pyknosed Nuclei (%),[1],10% and 14%
same,Population Tubulin-Different-Phenotype (%),[1],22% and 28%
same,Total Cell Count,[1],466 and 248
same,Population Apoptotic (%),[2],47% and 43%
same,Population Fragmented Nuclei (%),[2],10%
same,Population Healthy Nuclei (%),[2],73% and 71%
same,Population Hoechst High Intensity Objects (%),[2],6% and 10%
same,Population Membrane Permeable-Phenotype (%),[2],0%
same,Population Mitochondria Different-Phenotype (%),[2],55% and 73%
same,Population Mitotic Cells (%),[2],52% and 56%
same,Population Normal (%),[2],93% and 89%
same,Population Pyknosed Nuclei (%),[2],15% and 18%
same,Population Tubulin-Different-Phenotype (%),[2],53% and 47%
same,Total Cell Count,[2],479 and 393
same,Population Apoptotic (%),[3],29% and 48%
same,Population Fragmented Nuclei (%),[3],6% and 12%
same,Population Healthy Nuclei (%),[3],82% and 76%
same,Population Hoechst High Intensity Objects (%),[3],4% and 5%
same,Population Membrane Permeable-Phenotype (%),[3],1% and 0%
same,Population Mitochondria Different-Phenotype (%),[3],21% and 42%
same,Population Mitotic Cells (%),[3],70% and 51%
same,Population Normal (%),[3],95% and 94%
same,Population Pyknosed Nuclei (%),[3],10%
same,Population Tubulin-Different-Phenotype (%),[3],16% and 17%
same,Total Cell Count,[3],650 and 283
same,Population Apoptotic (%),[4],35% and 48%
same,Population Fragmented Nuclei (%),[4],11% and 10%
same,Population Healthy Nuclei (%),[4],74% and 79%
same,Population Hoechst High Intensity Objects (%),[4],5% and 6%
same,Population Membrane Permeable-Phenotype (%),[4],1% and 0%
same,Population Mitochondria Different-Phenotype (%),[4],43% and 56%
same,Population Mitotic Cells (%),[4],64% and 51%
same,Population Normal (%),[4],94% and 93%
same,Population Pyknosed Nuclei (%),[4],13% and 9%
same,Population Tubulin-Different-Phenotype (%),[4],50% and 37%
same,Total Cell Count,[4],587 and 491
same,Population Apoptotic (%),[5],25% and 44%
same,Population Fragmented Nuclei (%),[5],12% and 11%
same,Population Healthy Nuclei (%),[5],78% and 82%
same,Population Hoechst High Intensity Objects (%),[5],3% and 4%
same,Population Membrane Permeable-Phenotype (%),[5],1% and 3%
same,Population Mitochondria Different-Phenotype (%),[5],12% and 23%
same,Population Mitotic Cells (%),[5],74% and 55%
same,Population Normal (%),[5],96% and 95%
same,Population Pyknosed Nuclei (%),[5],8% and 6%
same,Population Tubulin-Different-Phenotype (%),[5],10% and 11%
same,Total Cell Count,[5],1090 and 490
same,Population Apoptotic (%),[6],38%
same,Population Fragmented Nuclei (%),[6],16% and 13%
same,Population Healthy Nuclei (%),[6],77% and 79%
same,Population Hoechst High Intensity Objects (%),[6],6% and 4%
same,Population Membrane Permeable-Phenotype (%),[6],1% and 0%
same,Population Mitochondria Different-Phenotype (%),[6],31% and 37%
same,Population Mitotic Cells (%),[6],61%
same,Population Normal (%),[6],93% and 95%
same,Population Pyknosed Nuclei (%),[6],6%
same,Population Tubulin-Different-Phenotype (%),[6],28% and 26%
same,Total Cell Count,[6],883 and 758
